Measurements: ChEMBL document CHEMBL5620402, “Development of submicromolar 17β-HSD10 inhibitors and their in vitro and in vivo evaluation” (Eur J Med Chem, 2023)

What was measured:
[1] = Inhibition of complex I linked mitochondrial respiration in isolated pig brain mitochondria by O2k respirometry; set-up: species or system Sus scrofa
Outline: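 Respirometry (Oxygraph-2k) of purified pig brain cortex mitochondria in state 3. Substrates were malate + pyruvate + ADP (Complex I) or ADP + rotenone + succinate (Complex II). One chamber was titrated with compound (10–20 concentrations, final 1.25–500 μM) and the other with DMSO; rates were expressed relative to DMSO. IC50 came from four-parameter logistic fits.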

[2] = target: T1, Amine oxidase [flavin-containing] B (Sus scrofa, UniProt Q6PLK3); experiment: Inhibition of pig brain mitochondrial MAO-B using [14C]PEA as substrate incubated for 60 mins by liquid scintillation counting analysis; assay type: mitochondria, Mitochondria
T1 sequence (Q6PLK3 whole entry): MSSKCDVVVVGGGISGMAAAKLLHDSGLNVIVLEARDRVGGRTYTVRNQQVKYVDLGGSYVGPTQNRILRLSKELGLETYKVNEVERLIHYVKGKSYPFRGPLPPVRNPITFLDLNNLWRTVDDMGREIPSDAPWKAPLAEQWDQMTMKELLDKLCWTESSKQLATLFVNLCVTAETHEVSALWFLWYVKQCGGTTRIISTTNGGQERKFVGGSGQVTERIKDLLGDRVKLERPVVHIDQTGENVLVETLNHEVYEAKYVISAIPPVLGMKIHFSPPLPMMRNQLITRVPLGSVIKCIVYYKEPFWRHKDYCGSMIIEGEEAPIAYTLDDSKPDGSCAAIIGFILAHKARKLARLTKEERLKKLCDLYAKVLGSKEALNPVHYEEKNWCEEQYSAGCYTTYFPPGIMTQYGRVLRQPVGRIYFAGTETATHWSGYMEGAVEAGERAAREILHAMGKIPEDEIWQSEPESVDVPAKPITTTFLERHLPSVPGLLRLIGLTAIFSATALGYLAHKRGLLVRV
Outline: (§1)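 Pig brain mitochondria were preincubated with drug at 5–7 concentrations (1–1000 μM) for 60 min at 37 °C. Radiolabelled substrate was then added: [3H]5-HT for MAO-A (20 min) or [14C]PEA for MAO-B (1 min). The aldehyde product was counted by liquid scintillation. IC50 came from four-parameter logistic fits; mean ± SE of ≥2 runs.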

[3] = Dissociation constant, pKa of compound using buffers of given pH (range from 3.0 to 11.5) by UV-VIS spectrophotometry; assay type: physicochemical
Outline: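 Compound (10 μL of 1 mg/mL) was put into 490 μL of buffers spanning pH 3.0–11.5 in 0.5-unit steps. UV spectra were scanned at 200–400 nm and 20 °C. pKa was fitted from the sigmoidal absorbance of the dissociated form versus pH.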

SH-SY5Y = experiment: Cytotoxicity against human SH-SY5Y cells assessed as change in ATP level at 10 uM measured after 48 hrs by CellTiter-Glo assay; assay type: toxicity, cell-based
Outline: (§2)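 HEK293 or SH-SY5Y cells in DMEM with 10% FBS, 2 mM glutamine and NEAA were seeded at 7,500 cells per well and grown 24 h. They were then exposed to 1 or 10 μM compound (final 1% DMSO) for 48 h. ATP was read by CellTiter-Glo luminescence after CellTox Green, normalised to 1% DMSO and 100 μM valinomycin controls. At least two experiments in tetraplicate.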

[4] = target: T2, Amine oxidase [flavin-containing] A (Sus scrofa, UniProt Q6Q2J0); experiment: Inhibition of pig brain mitochondrial MAO-A using [3H]5-HT as substrate incubated for 60 mins by liquid scintillation counting analysis; assay type: mitochondria, Mitochondria; outline: as §1
T2 sequence (Q6Q2J0 whole entry): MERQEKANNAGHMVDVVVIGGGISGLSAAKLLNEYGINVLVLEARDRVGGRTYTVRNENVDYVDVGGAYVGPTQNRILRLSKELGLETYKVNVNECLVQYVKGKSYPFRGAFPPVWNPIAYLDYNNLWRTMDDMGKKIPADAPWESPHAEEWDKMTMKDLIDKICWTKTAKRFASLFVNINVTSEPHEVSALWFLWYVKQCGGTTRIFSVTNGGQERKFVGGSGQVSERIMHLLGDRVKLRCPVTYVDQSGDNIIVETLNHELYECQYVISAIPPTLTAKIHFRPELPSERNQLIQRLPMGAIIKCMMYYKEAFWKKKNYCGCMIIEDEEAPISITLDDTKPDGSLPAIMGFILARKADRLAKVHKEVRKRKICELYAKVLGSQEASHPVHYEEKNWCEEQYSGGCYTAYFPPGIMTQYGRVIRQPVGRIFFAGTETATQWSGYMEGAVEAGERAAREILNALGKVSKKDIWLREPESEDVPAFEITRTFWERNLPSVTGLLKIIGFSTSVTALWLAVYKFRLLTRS

[5] = target: T3, Citrate synthase, mitochondrial (Sus scrofa) (UniProt P00889); experiment: Inhibition of pig brain mitochondrial citrate synthase assessed as activity at 50 uM by DTNB method (reference value: 100 + /- 5.5%); set-up: scale not given: the % may be the effect or the level left; conditions: Mitochondria
T3 sequence (whole entry): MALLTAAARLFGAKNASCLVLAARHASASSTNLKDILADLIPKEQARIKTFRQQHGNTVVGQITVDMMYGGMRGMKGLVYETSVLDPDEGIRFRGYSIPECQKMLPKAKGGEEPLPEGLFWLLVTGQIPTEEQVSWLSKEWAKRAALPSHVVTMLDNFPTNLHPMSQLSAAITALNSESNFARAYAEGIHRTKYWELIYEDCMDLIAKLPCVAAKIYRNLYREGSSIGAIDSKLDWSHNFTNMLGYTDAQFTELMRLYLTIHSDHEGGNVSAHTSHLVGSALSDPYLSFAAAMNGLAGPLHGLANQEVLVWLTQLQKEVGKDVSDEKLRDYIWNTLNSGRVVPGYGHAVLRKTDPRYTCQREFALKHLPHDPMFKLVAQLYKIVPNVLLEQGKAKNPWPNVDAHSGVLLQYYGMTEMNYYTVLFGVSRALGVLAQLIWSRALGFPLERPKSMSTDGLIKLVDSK

HEK293 = experiment: Cytotoxicity against human HEK293 cells assessed as change in ATP level at 1 uM measured after 48 hrs by CellTiter-Glo assay; assay type: toxicity, cell-based; conditions: hek293, 48 h; outline: as §2

| SMILES | IC50 [1] [µM] | IC50 ([2]; read-out: IC50) [µM] | pKa [3] | Activity (SH-SY5Y) | IC50 ([4]; read-out: IC50) [µM] | Activity [5] [%] | Activity (HEK293) | IC50 [2] | IC50 [4] |
| --- | --- | --- | --- | --- | --- | --- | --- | --- | --- |
| CC(=O)Nc1ccc2nc(NC(=O)Nc3ccc(O)c(Cl)c3)sc2c1 | 36.4 | 120 | 9.83 | Non-Toxic | 5.8 | 99.9 | Non-Toxic | – | – |
| O=C(Nc1ccc(O)c(Cl)c1)Nc1nc2ccc(C(=O)O)cc2s1 | 93 | 81 | 9.75 | Non-Toxic | 85 | 100 | Non-Toxic | – | – |
| COc1ccc2nc(NC(=O)Nc3ccc(O)c(C(F)(F)F)c3)sc2c1 | 28 | – | 11.2 | Toxic | 79 | 92.7 | Non-Toxic | Not Active | – |
| NC(=O)c1ccc2nc(NC(=O)Nc3ccc(O)c(Cl)c3)sc2c1 | 88 | 84 | 9.35 | Non-Toxic | – | 94.4 | Non-Toxic | – | Not Active |
